Results as given in ChEMBL document CHEMBL5385869, “Novel 4-aminoquinolines: Synthesis, inhibition of the Mycobacterium tuberculosis enoyl-acyl carrier protein reductase, antitubercular activity, SAR, and preclinical evaluation” (Eur J Med Chem, 2023).
≈ marks a conversion by molar mass, not a printed value. Calls of active or inactive are those of the source. The rule behind the calls is not given here.

What was measured:
[1] = target: T1, Enoyl-[acyl-carrier-protein] reductase [NADH] (Mycobacterium tuberculosis, UniProt P9WGR1); experiment: Inhibition of Mycobacterium tuberculosis InhA-catalysed chemical reaction in presence of NADH measured for 1 min by UV/Visible spectrophotometry
T1 sequence (P9WGR1 whole entry): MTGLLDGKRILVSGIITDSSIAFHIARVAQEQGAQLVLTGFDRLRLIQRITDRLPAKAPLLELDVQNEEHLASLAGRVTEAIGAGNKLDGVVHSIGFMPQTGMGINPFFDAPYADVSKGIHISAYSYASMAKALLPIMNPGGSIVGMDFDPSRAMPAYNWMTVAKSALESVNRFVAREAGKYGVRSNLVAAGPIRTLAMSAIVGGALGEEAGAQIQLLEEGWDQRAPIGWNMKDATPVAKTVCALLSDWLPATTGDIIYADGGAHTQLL
Summary of the method: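 Recombinant MtInhA reaction at 25 °C in 100 mM Pipes pH 7.0, started by adding 2.2 μM enzyme and followed for 1 min. Substrate is DD-CoA, made from 2-trans-dodecenoic acid and CoA.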

[2] = test system: Mycobacterium tuberculosis; experiment: Antibacterial activity against pan-sensitive Mycobacterium tuberculosis H37Rv ATCC 27294 measured after 7 days by resazurin dye based assay; format: functional; settings: H37Rv ATCC 27294, 168 h, time 7 day
Summary of the method: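 Resazurin reduction microplate assay (REMA) in Middlebrook 7H9 broth with 10% ADC and 5% DMSO. Compounds come from 2 mg/mL DMSO stocks and are 2-fold serially diluted, top concentration 0.08–40 μg/mL depending on solubility. MIC is the lowest concentration preventing the blue-to-pink colour change. Three independent experiments; the reported value is the modal or the highest value.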

[3] = target: T2, Enoyl-[acyl-carrier-protein] reductase [NADH] (Mycobacterium tuberculosis) (UniProt P9WGR1); experiment: Time dependent inhibition of Mycobacterium tuberculosis InhA
T2 sequence (whole entry): T1 sequence (P9WGR1 whole entry)

[4] = target: T1, Enoyl-[acyl-carrier-protein] reductase [NADH]; experiment: Competitive inhibition of Mycobacterium tuberculosis InhA using varying concentrations of DD-CoA as substrate assessed as inhibition constant for enzyme-inhibitor binary complex in presence of NADH by Lineweaver-Burk plot analysis
Summary of the method: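 Steady-state kinetics with recombinant MtInhA in 100 mM Pipes pH 7.0 at 25 °C. NADH fixed at 60 μM, DD-CoA varied 15–135 μM, inhibitor at fixed-varied levels of 0.2–4 μM. Kis is fitted to the competitive inhibition equation.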

[5] = Cytotoxicity against human HepG2 cells assessed as reduction in cell viability incubated for 72 hrs by neutral red uptake assay; format: toxicity, cell-based
Summary of the method: (§1)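 Cells grown in DMEM with 10% FBS. HepG2 seeded at 4 × 10³ and Vero at 2 × 10³ cells/well, 24 h before dosing. Compounds at 1, 5 and 20 μM in 1% DMSO for 72 h at 37 °C, 5% CO2. MTT readout: 5 mg/mL reagent for 4 h, absorbance at 595 nm. Neutral red readout: 25 μg/mL dye for 3 h, then acid-ethanol desorb. Viability is expressed relative to 1% DMSO controls.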

[6] = Cytotoxicity against African green monkey Vero cells assessed as reduction in cell viability incubated for 72 hrs by MTT assay; format: toxicity, cell-based; settings: chlorocebus sabaeus; summary of the method: as §1
[7] = Cytotoxicity against African green monkey Vero cells assessed as reduction in cell viability incubated for 72 hrs by neutral red uptake assay; format: toxicity, cell-based; settings: chlorocebus sabaeus; summary of the method: as §1
[8] = Selectivity index, ratio of CC50 for human HepG2 cells by MTT assay to MIC for pan-sensitive Mycobacterium tuberculosis H37Rv ATCC 27294; format: toxicity; settings: read-out: Selectivity Index
[9] = Selectivity index, ratio of CC50 for human HepG2 cells by neutral red uptake assay to MIC for pan-sensitive Mycobacterium tuberculosis H37Rv ATCC 27294; format: toxicity; settings: read-out: Selectivity Index
Staphylococcus aureus = experiment: Antibacterial activity against Staphylococcus aureus ATCC 25923 assessed as inhibition of bacterial growth at 20 uM by broth microdilution method; format: functional, organism-based
Summary of the method: (§2)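 Broth microdilution in triplicate against a small bacterial panel, with compounds tested at 20 μM for growth inhibition.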

Klebsiella pneumoniae = experiment: Antibacterial activity against multidrug-resistant Klebsiella pneumoniae clinical isolates assessed as inhibition of bacterial growth at 20 uM by broth microdilution method; format: functional, organism-based; summary of the method: as §2
[10] = Chemical stability in 0.1 M HCl solution at pH 1.2 assessed as parent compound remaining at 1 to 10 uM measured after 24 hrs by HPLC-EM/MS analysis; format: physicochemical; settings: dose 1-10 µM, read-out: Stability
Summary of the method: (§3)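 Compounds at 1–10 μM incubated 24 h at 37 °C in three media: pH 1.2 (0.1 M HCl), pH 7.4 (PBS) and pH 9.1 (0.1 M NH4HCO3). Remaining parent compound quantified afterward.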

[11] = Chemical stability in PBS at pH 7.4 assessed as parent compound remaining at 1 to 10 uM measured after 24 hrs by HPLC-EM/MS analysis; format: physicochemical; settings: dose 1-10 µM, read-out: Stability; summary of the method: as §3
[12] = Chemical stability in 0.1 M NH4HCO3 solution at pH 9.1 assessed as parent compound remaining at 1 to 10 uM measured after 24 hrs by HPLC-EM/MS analysis; format: physicochemical; settings: dose 1-10 µM, read-out: Stability; summary of the method: as §3
[13] = Metabolic stability in rat liver microsomes assessed as intrinsic clearance at 2 uM measured upto 30 mins by HPLC/MS/MS analysis; format: ADME, Microsome; settings: read-out: CLH
Summary of the method: (§4)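 Compounds at 2 μM incubated at 37 °C with 1 mg/mL rat liver microsomes containing NADPH. Parent compound consumption followed over time.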

[14] = Metabolic stability in rat liver microsomes assessed as half life at 2 uM measured upto 30 mins by HPLC/MS/MS analysis; format: ADME, Microsome; summary of the method: as §4
[15] = Chemical stability in 0.1 M NH4HCO3 solution at pH 9.1 assessed as reduction in parent compound at 1 to 10 uM measured after 24 hrs by HPLC-EM/MS analysis; format: physicochemical; settings: dose 1-10 µM, read-out: Drug degradation; summary of the method: as §3
[16] = test system: Mycobacterium tuberculosis; experiment: Antibacterial activity against Mycobacterium tuberculosis H37Rv ATCC 27294 infected in mouse RAW264.7 cells assessed as reduction in colony forming units at 5 uM measured after 5 days (reference value: 4.19 +/- 0.41); format: functional; settings: time 5 day
[17] = target: T2, Enoyl-[acyl-carrier-protein] reductase [NADH] (Mycobacterium tuberculosis); experiment: Binding affinity to Mycobacterium tuberculosis InhA assessed as change in enthalpy at 250 uM in presence of NADH by fluorescence spectroscopy
[18] = target: T2, Enoyl-[acyl-carrier-protein] reductase [NADH] (Mycobacterium tuberculosis); experiment: Binding affinity to Mycobacterium tuberculosis InhA assessed as change in entropy at 250 uM in presence of NADH by fluorescence spectroscopy
[19] = target: T2, Enoyl-[acyl-carrier-protein] reductase [NADH] (Mycobacterium tuberculosis); experiment: Binding affinity to Mycobacterium tuberculosis InhA assessed as gibbs free energy change at 250 uM in presence of NADH by fluorescence spectroscopy
Summary of the method: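 Titration of pre-formed MtInhA:NADH complex (2 mL of 3 μM enzyme with 20 μM NADH), adding microliter aliquots of 250 μM ligand stock with dilution kept ≤1%. Intrinsic fluorescence read at 295 nm excitation, 310–500 nm emission. Temperatures 15, 20, 25 and 30 °C. KD is fitted to a hyperbolic isotherm. ΔH°, ΔS° and ΔG° come from van't Hoff analysis of KD across temperatures.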

## Cc1cc(Nc2ccc(N3CCCCC3)cc2)c2cc(Br)ccc2n1
[1]
  IC50: 0.23 µM
[2]
  MIC: 0.4 µM (≈ 0.159 µg/mL)
[3]
  TDI: inactive
[4]
  Ki: 0.14 µM
[5]
  CC50 at 72 h: 18.3 µM
[6]
  CC50 at 72 h: > 20 µM
[7]
  CC50 at 72 h: 12.2 µM
[8]
  selectivity ratio: > 50
[9]
  selectivity ratio: 45.7
Staphylococcus aureus
  Activity: inactive
Klebsiella pneumoniae
  Activity: inactive
[10]
  remaining at 24 h, up to 10 µM: 94.6%
[11]
  remaining at 24 h, up to 10 µM: 100%
[12]
  remaining at 24 h, up to 10 µM: 47%
[13]
  CLint scaled at 2 µM: 36.2 mL/min/kg
[14]
  half-life at 2 µM: 22 min
[15]
  degraded at 24 h, up to 10 µM: ~50%
[16]
  Activity: 2.74 log10CFU
[17]
  deltaH: -18.3 kcal/mol
[18]
  deltaS: -33.4 cal/mol/K
[19]
  deltaG: -8.3 kcal/mol

## Cc1cc(Nc2ccc(N3CCCCC3)cc2)c2cc(Cl)ccc2n1
[1]
  IC50: 1.1 µM
[2]
  MIC: 0.9 µM (≈ 0.317 µg/mL)
[3]
  TDI: inactive
[4]
  Ki: 1.33 µM
[5]
  CC50 at 72 h: 16.4 µM
[6]
  CC50 at 72 h: 19.2 µM
[7]
  CC50 at 72 h: 11.7 µM
[8]
  selectivity ratio: > 22.2
[9]
  selectivity ratio: 18.2
Staphylococcus aureus
  Activity: inactive
Klebsiella pneumoniae
  Activity: inactive
[10]
  remaining at 24 h, up to 10 µM: 98.6%
[11]
  remaining at 24 h, up to 10 µM: 100%
[12]
  remaining at 24 h, up to 10 µM: 24.7%
[13]
  CLint scaled at 2 µM: 60.5 mL/min/kg
[14]
  half-life at 2 µM: 5.9 min
[15]
  degraded at 24 h, up to 10 µM: > 75%
[16]
  Activity: 2.39 log10CFU
[17]
  deltaH: -23.2 kcal/mol
[18]
  deltaS: -49.8 cal/mol/K
[19]
  deltaG: -8.3 kcal/mol
